From ChEMBL document CHEMBL5058577, “EUbOPEN Chemogenomics Library 2 (Multiplex)” (2022)

System: Fibroblast
Experiment: Multiplex assay against human fibroblast
Type: toxicity, cell-based
Summary of the method: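 Imaging took place on a CQ1 microscope at 37°C and 5% CO2 once compound had been added to live cells stained at seeding with Hoechst33342, BioTracker Green Microtubule Cytoskeleton Dye, MitoTracker Red and Annexin V Alexa Fluor 680. CellPathfinder machine-learning gating classed cells as Hoechst high-intensity objects or normal cells, classed normal cells as having healthy, pyknosed or fragmented nuclei, and classed pyknosed cells as mitotic or apoptotic. Tubulin, mitochondrial-mass and membrane-permeability phenotypes are per cents of the healthy-nucleus cells.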

[1] = 12 h, 1 µM, compound concentration 1 uM, replicate 1
[2] = 12 h, 1 µM, compound concentration 1 uM, replicate 2
[3] = 12 h, 10 µM, compound concentration 10 uM, replicate 1
[4] = 12 h, 10 µM, compound concentration 10 uM, replicate 2
[5] = 24 h, 1 µM, compound concentration 1 uM, replicate 1
[6] = 24 h, 1 µM, compound concentration 1 uM, replicate 2
[7] = 24 h, 10 µM, compound concentration 10 uM, replicate 1
[8] = 24 h, 10 µM, compound concentration 10 uM, replicate 2
[9] = 48 h, 1 µM, compound concentration 1 uM, replicate 1
[10] = 48 h, 1 µM, compound concentration 1 uM, replicate 2
[11] = 48 h, 10 µM, compound concentration 10 uM, replicate 1
[12] = 48 h, 10 µM, compound concentration 10 uM, replicate 2

CC(=O)Nc1cccc2c1c(Sc1ccc(Cl)cc1)c(C)n2CC(=O)O [AZD1981]
Population Apoptotic (%) [1]: 27%
Population Fragmented Nuclei (%) [1]: 18%
Population Healthy Nuclei (%) [1]: 61%
Population Hoechst High Intensity Objects (%) [1]: 1%
Population Membrane Permeable-Phenotype (%) [1]: 2%
Population Mitochondria Different-Phenotype (%) [1]: 9%
Population Mitotic Cells (%) [1]: 72%
Population Normal (%) [1]: 98%
Population Pyknosed Nuclei (%) [1]: 19%
Population Tubulin-Different-Phenotype (%) [1]: 33%
Total Cell Count [1]: 173
Population Apoptotic (%) [2]: 37%
Population Fragmented Nuclei (%) [2]: 31%
Population Healthy Nuclei (%) [2]: 47%
Population Hoechst High Intensity Objects (%) [2]: 3%
Population Membrane Permeable-Phenotype (%) [2]: 14%
Population Mitochondria Different-Phenotype (%) [2]: 7%
Population Mitotic Cells (%) [2]: 62%
Population Normal (%) [2]: 96%
Population Pyknosed Nuclei (%) [2]: 21%
Population Tubulin-Different-Phenotype (%) [2]: 55%
Total Cell Count [2]: 118
Population Apoptotic (%) [3]: 40%
Population Fragmented Nuclei (%) [3]: 16%
Population Healthy Nuclei (%) [3]: 64%
Population Hoechst High Intensity Objects (%) [3]: 3%
Population Membrane Permeable-Phenotype (%) [3]: 2%
Population Mitochondria Different-Phenotype (%) [3]: 3%
Population Mitotic Cells (%) [3]: 60%
Population Normal (%) [3]: 96%
Population Pyknosed Nuclei (%) [3]: 19%
Population Tubulin-Different-Phenotype (%) [3]: 24%
Total Cell Count [3]: 133
Population Apoptotic (%) [4]: 33%
Population Fragmented Nuclei (%) [4]: 35%
Population Healthy Nuclei (%) [4]: 42%
Population Hoechst High Intensity Objects (%) [4]: 4%
Population Membrane Permeable-Phenotype (%) [4]: 8%
Population Mitochondria Different-Phenotype (%) [4]: 0%
Population Mitotic Cells (%) [4]: 66%
Population Normal (%) [4]: 95%
Population Pyknosed Nuclei (%) [4]: 22%
Population Tubulin-Different-Phenotype (%) [4]: 35%
Total Cell Count [4]: 112
Population Apoptotic (%) [5]: 53%
Population Fragmented Nuclei (%) [5]: 19%
Population Healthy Nuclei (%) [5]: 63%
Population Hoechst High Intensity Objects (%) [5]: 6%
Population Membrane Permeable-Phenotype (%) [5]: 2%
Population Mitochondria Different-Phenotype (%) [5]: 2%
Population Mitotic Cells (%) [5]: 46%
Population Normal (%) [5]: 93%
Population Pyknosed Nuclei (%) [5]: 16%
Population Tubulin-Different-Phenotype (%) [5]: 28%
Total Cell Count [5]: 168
Population Apoptotic (%) [6]: 36%
Population Fragmented Nuclei (%) [6]: 30%
Population Healthy Nuclei (%) [6]: 53%
Population Hoechst High Intensity Objects (%) [6]: 3%
Population Membrane Permeable-Phenotype (%) [6]: 7%
Population Mitochondria Different-Phenotype (%) [6]: 7%
Population Mitotic Cells (%) [6]: 63%
Population Normal (%) [6]: 96%
Population Pyknosed Nuclei (%) [6]: 15%
Population Tubulin-Different-Phenotype (%) [6]: 53%
Total Cell Count [6]: 128
Population Apoptotic (%) [7]: 41%
Population Fragmented Nuclei (%) [7]: 13%
Population Healthy Nuclei (%) [7]: 68%
Population Hoechst High Intensity Objects (%) [7]: 4%
Population Membrane Permeable-Phenotype (%) [7]: 2%
Population Mitochondria Different-Phenotype (%) [7]: 5%
Population Mitotic Cells (%) [7]: 58%
Population Normal (%) [7]: 95%
Population Pyknosed Nuclei (%) [7]: 18%
Population Tubulin-Different-Phenotype (%) [7]: 17%
Total Cell Count [7]: 135
Population Apoptotic (%) [8]: 55%
Population Fragmented Nuclei (%) [8]: 36%
Population Healthy Nuclei (%) [8]: 43%
Population Hoechst High Intensity Objects (%) [8]: 6%
Population Membrane Permeable-Phenotype (%) [8]: 14%
Population Mitochondria Different-Phenotype (%) [8]: 0%
Population Mitotic Cells (%) [8]: 45%
Population Normal (%) [8]: 93%
Population Pyknosed Nuclei (%) [8]: 20%
Population Tubulin-Different-Phenotype (%) [8]: 40%
Total Cell Count [8]: 104
Population Apoptotic (%) [9]: 54%
Population Fragmented Nuclei (%) [9]: 23%
Population Healthy Nuclei (%) [9]: 61%
Population Hoechst High Intensity Objects (%) [9]: 6%
Population Membrane Permeable-Phenotype (%) [9]: 1%
Population Mitochondria Different-Phenotype (%) [9]: 6%
Population Mitotic Cells (%) [9]: 45%
Population Normal (%) [9]: 93%
Population Pyknosed Nuclei (%) [9]: 15%
Population Tubulin-Different-Phenotype (%) [9]: 33%
Total Cell Count [9]: 171
Population Apoptotic (%) [10]: 57%
Population Fragmented Nuclei (%) [10]: 34%
Population Healthy Nuclei (%) [10]: 54%
Population Hoechst High Intensity Objects (%) [10]: 3%
Population Membrane Permeable-Phenotype (%) [10]: 8%
Population Mitochondria Different-Phenotype (%) [10]: 2%
Population Mitotic Cells (%) [10]: 42%
Population Normal (%) [10]: 96%
Population Pyknosed Nuclei (%) [10]: 11%
Population Tubulin-Different-Phenotype (%) [10]: 52%
Total Cell Count [10]: 129
Population Apoptotic (%) [11]: 64%
Population Fragmented Nuclei (%) [11]: 21%
Population Healthy Nuclei (%) [11]: 64%
Population Hoechst High Intensity Objects (%) [11]: 4%
Population Membrane Permeable-Phenotype (%) [11]: 0%
Population Mitochondria Different-Phenotype (%) [11]: 2%
Population Mitotic Cells (%) [11]: 35%
Population Normal (%) [11]: 95%
Population Pyknosed Nuclei (%) [11]: 13%
Population Tubulin-Different-Phenotype (%) [11]: 25%
Total Cell Count [11]: 134
Population Apoptotic (%) [12]: 40%
Population Fragmented Nuclei (%) [12]: 43%
Population Healthy Nuclei (%) [12]: 42%
Population Membrane Permeable-Phenotype (%) [12]: 11%
Population Mitochondria Different-Phenotype (%) [12]: 0%
Population Mitotic Cells (%) [12]: 60%
Population Pyknosed Nuclei (%) [12]: 15%
Population Tubulin-Different-Phenotype (%) [12]: 54%
Total Cell Count [12]: 105
